# Calls of active or inactive are those of the source. The rule behind the calls is not given here.
# Columns and labels:
# NCI-H322M = test: Growth inhibition of human NCI-H322M cells; assay type: functional
# OVCAR-5 = test: Growth inhibition of human OVACAR5 cells; assay type: functional
# MDA-MB-435 = test: Growth inhibition of human MDA-MB-435 cells; assay type: functional
# SNB-19 = test: Growth inhibition of human SNB19 cells; assay type: functional
# U-251 = test: Growth inhibition of human U251 cells; assay type: functional
# SF-268 = test: Growth inhibition of human SF268 cells; assay type: functional
# BT-549 = test: Growth inhibition of human BT549 cells; assay type: functional
# NCI-H23 = test: Growth inhibition of human NCI-H23 cells; assay type: functional
# SK-MEL-28 = test: Growth inhibition of human SK-MEL28 cells; assay type: functional
# NCI-H522 = test: Growth inhibition of human NCI-H522 cells; assay type: functional
# PC-3 = test: Growth inhibition of human PC3 cells; assay type: functional
# SW-620 = test: Growth inhibition of human SW620 cells; assay type: functional
# SN12C = test: Growth inhibition of human SN12C cells; assay type: functional
# DU-145 = test: Growth inhibition of human DU145 cells; assay type: functional
# [1] = Growth inhibition of human OVACAR3 cells; assay type: functional
# HCT-15 = test: Growth inhibition of human HCT15 cells; assay type: functional
# SF-295 = test: Growth inhibition of human SF295 cells; assay type: functional
# LOX IMVI = test: Growth inhibition of human LOXIMVI cells; assay type: functional
# MDA-MB-231 = test: Growth inhibition of human MDA-MB-231 cells; assay type: functional
# HCT-116 = test: Growth inhibition of human HCT116 cells; assay type: functional
# MCF7 = test: Growth inhibition of human MCF7 cells; assay type: functional
# K562 = test: Growth inhibition of human K562 cells; assay type: functional
# Hs-578T = test: Growth inhibition of human HS578T cells; assay type: functional
# [2] = Inhibition of 1,10-phenanthroline-induced HIF1 activation in T47D cells by TK-luciferase assay; assay type: cell-based; details: Homo sapiens
# Procedure, shortened: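 HIF-1 reporter (pHRE-TK-Luc) assays in transfected PC-3 or T47D cells; HIF-1 induced by hypoxia or by the hypoxia mimetic 1,10-phenanthroline (10 μM); compounds at half-log concentrations; luciferase activity measured; IC50 from experiments in triplicate.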
# NCI/ADR-RES = test: Growth inhibition of human NCI/ADR-RES cells; assay type: functional
# SK-OV-3 = test: Growth inhibition of human SK-OV3 cells; assay type: functional
# 786-0 = test: Growth inhibition of human 786-0 cells; assay type: functional
# UO-31 = test: Growth inhibition of human UO31 cells; assay type: functional
# UACC-62 = test: Growth inhibition of human UACC62 cells; assay type: functional
# A549 = test: Growth inhibition of human A549 cells; assay type: functional
# HOP-62 = test: Growth inhibition of human HOP62 cells; assay type: functional
# COLO 205 = test: Growth inhibition of human COLO205 cells; assay type: functional
# KM12 = test: Growth inhibition of human KM12 cells; assay type: functional
# T47D [3] = test: Inhibition of 1,10-phenanthroline-induced VEGF protein secretion in human T47D cells at 10 uM after 16 hrs by ELISA; assay type: functional, cell-based
# Procedure, shortened: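 T47D cells stimulated with 1,10-phenanthroline, compound at 10 μM; secreted VEGF in conditioned media by ELISA, normalized to cell-lysate protein.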
# CAKI-1 = test: Growth inhibition of human CAKI1 cells; assay type: functional
# ACHN = test: Growth inhibition of human ACHN cells; assay type: functional
# HOP-92 = test: Growth inhibition of human HOP92 cells; assay type: functional
# SNB-75 = test: Growth inhibition of human SNB75 cells; assay type: functional
# T47D [4] = test: Growth inhibition of human T47D cells; assay type: functional
# [5] = read-out: Log LC50 (the source's name) (converted)
smiles,measurement,setting,value
CCCc1cc(=O)c2c(O)c3c(OC)cc(O)cc3cc2o1,GI50,NCI-H322M,26.3 µM
same,CC50,NCI-H322M; [5],> 100 µM
same,TGI,NCI-H322M; read-out: Log TGI (converted),> 100 µM
same,GI50,OVCAR-5,25.1 µM
same,LC50,OVCAR-5,> 100 µM
same,TGI,OVCAR-5; read-out: Log TGI (converted),60.3 µM
same,GI50,MDA-MB-435,20.9 µM
same,LC50,MDA-MB-435,> 100 µM
same,TGI,MDA-MB-435; read-out: Log TGI (converted),57.5 µM
same,GI50,SNB-19,32.4 µM
same,LC50,SNB-19,100 µM
same,TGI,SNB-19; read-out: Log TGI (converted),100 µM
same,GI50,U-251,16.2 µM
same,LC50,U-251,95.5 µM
same,TGI,U-251; read-out: Log TGI (converted),38.9 µM
same,GI50,SF-268,20.4 µM
same,LC50,SF-268,> 100 µM
same,TGI,SF-268; read-out: Log TGI (converted),58.9 µM
same,GI50,BT-549,18.2 µM
same,LC50,BT-549,95.5 µM
same,TGI,BT-549; read-out: Log TGI (converted),41.7 µM
same,GI50,NCI-H23,22.4 µM
same,CC50,NCI-H23; [5],> 100 µM
same,TGI,NCI-H23; read-out: Log TGI (converted),49 µM
same,GI50,SK-MEL-28,20 µM
same,CC50,SK-MEL-28; [5],87.1 µM
same,TGI,SK-MEL-28; read-out: Log TGI (converted),41.7 µM
same,GI50,NCI-H522,> 100 µM
same,CC50,NCI-H522; [5],41.7 µM
same,TGI,NCI-H522; read-out: Log TGI (converted),15.1 µM
same,GI50,PC-3,20.4 µM
same,LC50,PC-3,> 100 µM
same,TGI,PC-3; read-out: Log TGI (converted),67.6 µM
same,GI50,SW-620,21.4 µM
same,CC50,SW-620; [5],77.6 µM
same,TGI,SW-620; read-out: Log TGI (converted),40.7 µM
same,GI50,SN12C,19.1 µM
same,LC50,SN12C,> 100 µM
same,TGI,SN12C; read-out: Log TGI (converted),50.1 µM
same,GI50,DU-145,18.2 µM
same,CC50,DU-145; [5],> 100 µM
same,TGI,DU-145; read-out: Log TGI (converted),45.7 µM
same,GI50,[1],27.5 µM
same,CC50,[1]; [5],> 100 µM
same,TGI,[1]; read-out: Log TGI (converted),> 100 µM
same,GI50,HCT-15,15.1 µM
same,CC50,HCT-15; [5],> 100 µM
same,TGI,HCT-15; read-out: Log TGI (converted),40.7 µM
same,GI50,SF-295,24.5 µM
same,LC50,SF-295,> 100 µM
same,TGI,SF-295; read-out: Log TGI (converted),77.6 µM
same,GI50,LOX IMVI,16.6 µM
same,LC50,LOX IMVI,63.1 µM
same,TGI,LOX IMVI; read-out: Log TGI (converted),32.4 µM
same,GI50,MDA-MB-231,15.5 µM
same,LC50,MDA-MB-231,> 100 µM
same,TGI,MDA-MB-231; read-out: Log TGI (converted),45.7 µM
same,GI50,HCT-116,18.6 µM
same,CC50,HCT-116; [5],75.9 µM
same,TGI,HCT-116; read-out: Log TGI (converted),37.2 µM
same,GI50,MCF7,25.1 µM
same,LC50,MCF7,> 100 µM
same,TGI,MCF7; read-out: Log TGI (converted),60.3 µM
same,GI50,K562,18.2 µM
same,CC50,K562; [5],> 100 µM
same,TGI,K562; read-out: Log TGI (converted),56.2 µM
same,GI50,Hs-578T,25.1 µM
same,LC50,Hs-578T,> 100 µM
same,TGI,Hs-578T; read-out: Log TGI (converted),67.6 µM
same,IC50,[2],0.6 µM
same,GI50,NCI/ADR-RES,26.3 µM
same,LC50 (concentration killing 50% of cells),NCI/ADR-RES,> 100 µM
same,TGI,NCI/ADR-RES; read-out: Log TGI (converted),75.9 µM
same,GI50,SK-OV-3,32.4 µM
same,LC50,SK-OV-3,> 100 µM
same,TGI,SK-OV-3; read-out: Log TGI (converted),85.1 µM
same,GI50,786-0,25.1 µM
same,LC50,786-0,> 100 µM
same,TGI,786-0; read-out: Log TGI (converted),> 100 µM
same,GI50,UO-31,16.2 µM
same,LC50,UO-31,> 100 µM
same,TGI,UO-31; read-out: Log TGI (converted),42.7 µM
same,GI50,UACC-62,15.5 µM
same,"LC50 (lethal concentration, 50% cell kill)",UACC-62,57.5 µM
same,TGI,UACC-62; read-out: Log TGI (converted),29.5 µM
same,GI50,A549,19.1 µM
same,CC50,A549; [5],> 100 µM
same,TGI,A549; read-out: Log TGI (converted),50.1 µM
same,GI50,HOP-62,22.9 µM
same,CC50,HOP-62; [5],> 100 µM
same,TGI,HOP-62; read-out: Log TGI (converted),56.2 µM
same,GI50,COLO 205,25.1 µM
same,CC50,COLO 205; [5],> 100 µM
same,TGI,COLO 205; read-out: Log TGI (converted),50.1 µM
same,GI50,KM12,17.4 µM
same,CC50,KM12; [5],93.3 µM
same,TGI,KM12; read-out: Log TGI (converted),39.8 µM
same,Activity,T47D [3],inactive
same,GI50,CAKI-1,30.2 µM
same,LC50,CAKI-1,> 100 µM
same,TGI,CAKI-1; read-out: Log TGI (converted),> 100 µM
same,GI50,ACHN,22.4 µM
same,CC50,ACHN; [5],> 100 µM
same,TGI,ACHN; read-out: Log TGI (converted),64.6 µM
same,GI50,HOP-92,17.4 µM
same,CC50,HOP-92; [5],> 100 µM
same,TGI,HOP-92; read-out: Log TGI (converted),46.8 µM
same,GI50,SNB-75,30.9 µM
same,LC50,SNB-75,> 100 µM
same,TGI,SNB-75; read-out: Log TGI (converted),74.1 µM
same,GI50,T47D [4],20.9 µM
same,LC50,T47D [4],> 100 µM
same,TGI,T47D [4]; read-out: Log TGI (converted),93.3 µM

# Source: ChEMBL document CHEMBL1141286, “Benzochromenones from the marine crinoid Comantheria rotula inhibit hypoxia-inducible factor-1 (HIF-1) in cell-based reporter assays and differentially suppress the growth of certain tumor cell lines” (J Nat Prod, 2007)
